Results gathered from unrelated publications.
Lines come from different studies, so protocols differ.
Sample: Caco-2

| SMILES | tested at | time | pH | endpoint | value |
| --- | --- | --- | --- | --- | --- |
| NC[C@H]1O[C@@H](O[C@@H]([C@H](NCCCC(=O)NCc2ccc(N3CCC(Oc4ccc(OC(F)(F)F)cc4)CC3)cc2)C(N)=O)[C@H]2O[C@@H](n3ccc(=O)[nH]c3=O)C(O)C2O)[C@H](O)[C@@H]1O (stereo partly shown) | – | – | – | Papp | < 10 nm/s |
| C[C@]12C[C@@H](O)[C@H]3[C@@H](CC[C@]4(O)C[C@@H](O)C[C@@H](O)[C@]34CO)[C@@]1(O)CC[C@@H]2c1cn(Cc2ccccc2)nn1 | – | 40 min | pH 6.5 | Papp B→A | 1.4 nm/s |
| N=c1c2c(-c3ccccc3)c(-c3ccccc3)n(Cc3ccccc3)c2ncn1[C@H]1CC[C@H](O)CC1 | 3 µM | 2 h | pH 7.4 | Papp B→A | 20 nm/s |
| C/N=c1\nc(-c2ccccc2)n(-c2ccccc2)s1 | 20 µM | 95 min | – | Papp B→A | 374 nm/s |
| C=C(CCC=C(C)C)[C@H]1CC[C@]2(C)[C@@H]1[C@H](O)C[C@@H]1[C@@]3(C)C[C@@H](O)[C@H](O[C@@H]4O[C@H](CO)[C@@H](O)[C@H](O)[C@H]4O[C@@H]4O[C@H](CO)[C@@H](O)[C@H](O)[C@H]4O)C(C)(C)[C@@H]3CC[C@]12C | 1 mg/mL | – | pH 7.4 | Papp | 35.6 nm/s |
| COc1ccc2c(c1)[C@]13CCCC[C@@H]1[C@H](C2)N(C)CC3 | 10 µM | – | pH 6.5 | Papp B→A | 696 nm/s |
| CC[C@@]1(O)C(=O)OCc2c1cc1n(c2=O)Cc2cc3ccccc3nc2-1 | – | 105 min | – | Papp B→A | ~35 nm/s |
| COc1cc2c(c(OC)c1OC)-c1ccc(OC)c(=O)cc1[C@@H](NC(C)=O)CC2 | – | – | – | Papp B→A | 49 nm/s |
| COC(=O)N[C@H](C(=O)NN(CCC[C@@]1(Cc2ccccc2)C(=O)N([C@H]2c3ccccc3C[C@H]2O)C[C@H]1O)Cc1ccc(Br)cc1)C(C)(C)C | 10 µM | 1 h | pH 7.4 | Papp A→B | > 200 nm/s |
| CC(C)NCC(O)COc1cccc2ccccc12 (stereo not shown) | – | 1 h | pH 7.4 | Papp A→B | 218 nm/s |
| C=CCc1ccc(O)c(-c2cc(CC=C)ccc2O)c1 | 0.05 mg/mL | 4 h | pH 7.4 | Papp A→B | 90 nm/s |
| C[C@H]1O[C@@H](O[C@H]2[C@@H](O)C[C@H](O[C@H]3[C@@H](O)C[C@H](O[C@H]4CC[C@@]5(C)[C@H](CC[C@@H]6[C@@H]5C[C@@H](O)[C@]5(C)[C@@H](C7=CC(=O)OC7)CC[C@]65O)C4)O[C@@H]3C)O[C@@H]2C)C[C@H](O)[C@@H]1O | 10 µM | 1 h | pH 7.4 | Papp B→A | 228 nm/s |
| O=C(CCCN1CCC2(CC1)C(=O)NCN2c1ccccc1)N(CC1CCCCC1)c1ccccc1 | – | – | – | Papp A→B | 28.3 nm/s |
